Assay outcomes as filed in PubChem.
Rows were chosen to be rich in hits. Some 2% of all compounds tested hit in one or more screens of this group.
MIN6 prolif – inducers of beta-cell replication in MIN6 cells; MIN6 cells proliferation, ATPlite luminescence, 48 h; cells starved in 0.2% serum; 100% = growth in 10% serum; proliferation, % at 10 µM; 330,000 compounds, 0.29% hits; AID 2380;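 active = compounds whose signal lies at least 3.5 SD above the mean of all wells on their plate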;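 note: 0% = DMSO-treated cells in low-serum medium and 100% = 10% serum control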
VIM-2 inhibitor – blocks Pseudomonas aeruginosa VIM-2 metallo-beta-lactamase; purified VIM-2, nitrocefin hydrolysis, epi-absorbance fluorescence; inhibition, % at 5.6 µM; 290,000 compounds, 0.89% hits; AID 1527;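 active = inhibition above the mean of all tested compounds plus 3 SD, cutoff set per screening run, cut at about 7.5% in these data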;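 note: red hydrolysis product quenches plate fluorescence so inhibitors raise well fluorescence; 0% = enzyme with DMSO and 100% = DMSO without enzyme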
ATG4B inh – blocks human ATG4B protease cleavage of LC3 substrate. Q9Y4P1. ATG4B cleavage of LC3-PLA2, NBD-HPC fluorescence, 1 h. inhibition, % at 8.33 µM. 340,000 compounds, 0.51% hits. AID 504462; in the data active = inhibition above about 40%
PvdQ inh – P. aeruginosa PvdQ acylase inhibition; AID 488965; inhibition, % at 10 µM; purified PvdQ acylase, fluorescence plate reader; 340,000 compounds, 0.063% hits; in the data active = inhibition above about 30%, passing the limit was not always enough;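 note: 0% = vehicle neutral wells and 100% = reference inhibitor wells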
HKDC1 inhibitor – inhibitors of human hexokinase HKDC1; Q2TB90; recombinant HKDC1, G6PDH/diaphorase resazurin coupled fluorescence; inhibition, % at 20 µM; 340,000 compounds, 0.16% hits;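 active = inhibition above about 35% when tested at 20 µM, limit read from the data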;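 note: plate controls were DMSO wells with enzyme for no effect and DMSO wells lacking enzyme for full effect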
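Test system: HK5 enzyme. Quantity: 5 µg/mL HK5 final. Reagent: glucose and ATP substrates. Schedule: 90 min reaction incubation at room temperature, dark. Technique: resazurin-to-resorufin fluorescence via G6PDH and diaphorase coupling, 525/613 nm. Control set: DMSO wells with and without enzyme mix.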
IMP-1 inh – inhibitors of Pseudomonas aeruginosa IMP-1 metallo-beta-lactamase; purified IMP-1, nitrocefin hydrolysis, epi-absorbance fluorescence; AID 1556; inhibition, % at 5.6 µM; 290,000 compounds, 0.45% hits;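 active = inhibition above the mean plus 3 SD of all compounds in the same screening run, cut at about 4.5% in these data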;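 note: 0% = IMP-1 with DMSO and 100% = DMSO wells lacking enzyme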
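system = purified recombinant IMP-1 beta-lactamase | amount = 0.2 nM IMP-1, as dispensed | medium = HEPES buffer pH 7.1 with ZnSO4 and Brij 35 | times = 25 °C, 15 min preincubation, 25 min reaction | detection = plate fluorescence quenching by hydrolysis product, ex 480/em 530 nm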
* marks the source's active call; other numbers are inactive results; i = inactive; / = not tested or not shown; ! = repeats disagree.

SMILES	MIN6 prolif	VIM-2 inhibitor	ATG4B inh	PvdQ inh	HKDC1 inhibitor	IMP-1 inh
CCN(CC)S(=O)(=O)c1cccc(C(=O)N/N=C2\CCCC(=O)C2)c1	-5	4	-6	4	-1	5.8*
CC1(C)CC(=O)C(=C2SCCCS2)C(=O)C1	3	-3	-7	4	-9	-1
COc1ccccc1C1C(C(N)=O)=C(C)Nc2ncnn21 (stereo not drawn)	-2	1	3	6	-7	6.8*
CCOC(=O)c1c(C)oc2c(CN3CCN(C)CC3)c(Br)c(OC)c(O)c12	-4	10*	-8	4	0	-2
Nc1nc(NCCCN2CCOCC2)nc(Nc2ccc(F)cc2)c1[N+](=O)[O-]	0	8.1*	-9	-5	-6	0
CCc1nc(SCC(=O)O)c2c3c(sc2n1)COC(C)(C)C3	2	8.1*	3	-10	2	-1
Cc1cc(C=C2C(=O)c3ccccc3C2=O)c(C)n1-c1ccc(C(=O)O)cc1	3	2	-4	-3	4	0
Cc1ccc(OCc2nnc(SC(C)C(=O)O)n2-c2ccccc2)cc1 (stereo not drawn)	-2	3	4	-9	-4	-2
O=C(O)c1cccc(-n2cccc2/C=C2/SC(=O)N(CC(=O)N3CCCC3)C2=O)c1	0	3	16	-6	2	-1
O=C(CCCCCNC(=O)c1ccccc1Br)N=Nc1c(O)[nH]c2ccccc12	-3	-3	-5	-3	4	-3
CCC(C)NC(=O)c1ccccc1C(=O)NC(C)CC (stereo not drawn)	-3	-1	-5	-7	-6	6.1*
CSc1nsc(SCC(=O)Nc2cccc(C(=O)O)c2)n1	-1	0	-4	-14	-4	-2
Cc1ccc(C)c(N2CCN(C(=S)NC3CCCCC3)CC2)c1	-3	1	-6	-18	6	-2
Cc1ccc(Cl)cc1NC(=S)N(CCN(C)C)C(C)c1ccccn1 (stereo not drawn)	-3	-3	-6	-8	-5	-5
Nn1c(SCC(=O)NC2CCCc3ccccc32)nnc1-c1ccc(Cl)cc1Cl (stereo not drawn)	/	-4	/	/	/	-2
Cc1ccc(NC(=O)c2ccc(=O)n(CC(=O)Nc3c(C)cc(C)cc3C)n2)cc1	-6	-2	19	-7	3	1
CCOc1ccccc1N(CC(=O)OC)S(C)(=O)=O	-3	-2	-1	-11	-7	4.9*
CCOC(=O)c1c(CC(C)C)csc1/N=C/C1C(=O)CC(C)(C)CC1=O	-3	-2	-4	-4	-1	9.1*
COc1ccc(-c2onc3ccc(Br)cc23)cc1	2	-4	-7	34*	-1	-4
Cn1nc(-c2ccc(C(=O)NC3CCCCC3)cc2)c2ccccc2c1=O	-3	1	4	5	2	-3
CN1CCN(c2ncnc3c2sc2nc(N4CCOCC4)c4c(c23)CCC4)CC1	/	7	/	/	/	-3
CCOc1ccc(N(C)c2ccc(/C=C3/SC(=S)NC3=O)cc2)cc1	-4	2	6	7	1	6.5*
COc1ccccc1NC(=O)c1cc(S(=O)(=O)N2CCCC2)cn1C	3	-3	-4	-3	-8	-3
Cc1cc2c3c(ccc(C)c3n1)N=CN2c1ccccc1	0	8.4*	7	-17	-6	0
Cc1ccc2nc3c(cc(C(=O)NCC4CCCO4)c(=N)n3C3CCCC3)c(=O)n2c1 (stereo not drawn)	0	7.9*	-7	-46	2	-5
SMILES	MIN6 prolif	VIM-2 inhibitor	ATG4B inh	PvdQ inh	HKDC1 inhibitor	IMP-1 inh
O=C(/C=C/c1ccc(Cl)cc1)c1ccc([N+](=O)[O-])o1	-9	/	5	-10	54*	/
COC(=O)[C@@H](Cc1c[nH]c2ccccc12)NC(=O)c1cc(=O)[nH]c2ccccc12	-2	1	-5	-2	-11	0
CCn1cc([N+](=O)[O-])c(C(=O)Nc2ccn(Cc3ccccc3)n2)n1	-3	12*	-5	-4	17	-3
Fc1ccc2nncc(SCc3ccccc3Cl)c2c1	/	/	9	-9	11	/
O=C(CN1C(=O)NC2(CCCC2)C1=O)OCc1ccccc1F	-4	/	-14	-4	-6	/
Cc1nc2c3cc(Cl)ccc3n(CCN3CCCCC3)c2s1	-4	5	-5	-9	-1	5.1*
